Activity calls are given as the source filed them. No cut-off for these calls is given here.
What was measured:
U1 [1] = assay: Induction of apoptosis in human U1 cells at 1 uM incubated for 48 hrs by propidium iodide/annexin-V staining based flow cytometry (reference value: 3.16%); type: functional
[2] = molecular target: T1, Protein kinase C (PKC) (Homo sapiens) (UniProt O94806+P41743+P17252+P05129+Q05655+P05771+Q05513+Q02156+P24723+Q15139+Q04759); assay: Activation of PKC in human J-Lat 6.3 cells infected with latent HIV-1 assessed as reversal of HIV-1 latency by measuring increase of GFP-positive cells at 10 uM in presence of PKC alpha/beta inhibitor Go-6976 incubated for 24 hrs by flow cytometry; type: cell-based
How it was run: (§1)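 J-Lat 6.3 cells pretreated 3 h with a PKC inhibitor: Gö 6983 1 µM, Gö 6976 1 µM, GF 109203X 1 µM, PKCθ/δ inhibitor 10 µM, or Rottlerin 1 µM. Then exposed to 10 µM compound for 24 h; GFP-positive cells counted by flow cytometry. Mean ± S.D.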

[3] = molecular target: T1, Protein kinase C (PKC) (Homo sapiens); assay: Activation of PKC in human J-Lat 6.3 cells infected with latent HIV-1 assessed as reversal of HIV-1 latency by measuring increase of GFP-positive cells at 10 uM in presence of pan-PKC inhibitor Go-6983 incubated for 24 hrs by flow cytometry; type: cell-based; how it was run: as §1
Protein kinase C (PKC) [4] = assay: Activation of PKC in human ACH-2 cells infected with latent HIV-1 assessed as reversal of HIV-1 latency by measuring increase in p24 antigen level incubated for 48 hrs by chemiluminescent enzyme immunoassay; type: cell-based; details: ach-2 cell line
ACH-2 cell line [5] = assay: Induction of apoptosis in human ACH-2 cells at 1 uM incubated for 48 hrs after pre-incubated for 2 hrs with 20 uM caspase inhibitor Q-VD-Oph by propidium iodide/annexin-V staining based flow cytometry; type: functional, cell-based
How it was run: (§2)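 ACH-2 or U1 cells pretreated 2 h with 20 µM pan-caspase inhibitor Q-VD-Oph, then exposed to 1 µM compound for 48 h. Annexin-V/PI staining by flow cytometry; apoptotic proportions compared with and without Q-VD-Oph. Mean ± S.D.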

[6] = molecular target: T1, Protein kinase C (PKC) (Homo sapiens); assay: Activation of PKC in human J-Lat 6.3 cells infected with latent HIV-1 assessed as reversal of HIV-1 latency by measuring increase of GFP-positive cells at 10 uM in presence of PKC delta inhibitor Rottlerin incubated for 24 hrs by flow cytometry; type: cell-based; how it was run: as §1
U1 [7] = assay: Induction of apoptosis in human U1 cells at 1 uM incubated for 48 hrs after pre-incubated for 2 hrs with 20 uM caspase inhibitor Q-VD-Oph by propidium iodide/annexin-V staining based flow cytometry; type: functional, cell-based; how it was run: as §2
J-Lat 6.3 [8] = assay: Induction of apoptosis in human J-Lat 6.3 cells assessed as caspase-3 activation at 1 uM incubated for 24 hrs by flow cytometry (reference value: 2.43%); type: functional
How it was run: (§3)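 Cells fixed in 1% paraformaldehyde, permeabilized, stained 30 min on ice with anti-active caspase-3 mAb, and analysed by flow cytometry. Three independent experiments.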

U1 [9] = assay: Induction of apoptosis in human U1 cells assessed as caspase-3 activation at 1 uM incubated for 24 hrs by flow cytometry; type: functional; how it was run: as §3
ACH-2 cell line [10] = assay: Induction of apoptosis in human ACH-2 cells at 1 uM incubated for 48 hrs by propidium iodide/annexin-V staining based flow cytometry (reference value: 3.16%); type: functional
[11] = molecular target: T1, Protein kinase C (PKC) (Homo sapiens); assay: Activation of PKC in human J-Lat 6.3 cells infected with latent HIV-1 assessed as reversal of HIV-1 latency by measuring increase of GFP-positive cells at 10 uM in presence of PKC theta/delta/epsilon/eta inhibitor PKCtheta/delta inhibitor incubated for 24 hrs by flow cytometry; type: cell-based; how it was run: as §1
U-937 = assay: Induction of apoptosis in human U-937 cells assessed as caspase-3 activation at 1 uM incubated for 24 hrs by flow cytometry; type: functional; how it was run: as §3
[12] = Toxicity in human PBMC assessed as reduction in cell viability after 5 days by WST8 assay; type: cell-based; details: time 5 day
How it was run: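 PBMC from a healthy donor exposed to drug, with viability determined at day 5. CC50 is the concentration reducing viability by 50%.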

U1 [13] = assay: Induction of apoptosis in human U1 cells assessed as caspase-3 activation at 1 uM incubated for 24 hrs by flow cytometry (reference value: 1.86%); type: functional; how it was run: as §3
[14] = Toxicity in human A3.01 cells assessed as reduction in cell viability after 48 hrs by WST8 assay; type: cell-based
How it was run: (§4)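 Parental, uninfected lines (A3.01 for ACH-2, U937 for U1) at 5 × 10^5 cells/ml cultured with or without drug. Viable cells read at 48 h (day 2) and expressed as % of untreated control. CC50 taken as the concentration lowering viability by 50%.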

[15] = Toxicity in human U-937 cells assessed as reduction in cell viability after 48 hrs by WST8 assay; type: cell-based; how it was run: as §4
ACH-2 cell line [16] = assay: Induction of apoptosis in human ACH-2 cells assessed as caspase-3 activation at 1 uM incubated for 24 hrs by flow cytometry; type: functional; how it was run: as §3
Jurkat = assay: Induction of apoptosis in human Jurkat cells assessed as caspase-3 activation at 1 uM incubated for 24 hrs by flow cytometry; type: functional; how it was run: as §3
[17] = molecular target: T1, Protein kinase C (PKC) (Homo sapiens); assay: Activation of PKC in human U1 cells infected with latent HIV-1 assessed as reversal of HIV-1 latency by measuring increase in p24 antigen level at 1 to 10000 nM incubated for 48 hrs by chemiluminescent enzyme immunoassay; type: cell-based; details: filed as activator, dose 1-10000 nM
How it was run: (§5)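 ACH-2 or U1 cells (5 × 10^5 cells/ml) incubated 48 h with graded drug concentrations. Supernatant p24 antigen measured by automated chemiluminescent immunoassay. EC50 calculated taking the maximum response with excess PMA as 100%. Means ± S.D. of three independent experiments.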

[18] = Induction of apoptosis in human CEM A3.01 cells assessed as caspase-3 activation at 1 uM incubated for 24 hrs by flow cytometry; type: functional; how it was run: as §3
ACH-2 cell line [19] = assay: Induction of apoptosis in human ACH-2 cells at 1 uM after 48 hrs by PI/annexin-V staining based flow cytometry; type: functional
[20] = molecular target: T1, Protein kinase C (PKC) (Homo sapiens); assay: Activation of PKC in human J-Lat 6.3 cells infected with latent HIV-1 assessed as reversal of HIV-1 latency by measuring increase of GFP-positive cells at 10 uM in presence of PKC alpha/beta/gamma inhibitor GF109203X incubated for 24 hrs by flow cytometry; type: cell-based; how it was run: as §1
U1 [21] = assay: Induction of apoptosis in human U1 cells at 1 uM after 48 hrs by PI/annexin-V staining based flow cytometry; type: functional
J-Lat 6.3 [22] = assay: Induction of apoptosis in human J-Lat 6.3 cells assessed as caspase-3 activation at 1 uM incubated for 24 hrs by flow cytometry; type: functional; how it was run: as §3
ACH-2 cell line [23] = assay: Induction of apoptosis in human ACH-2 cells assessed as cleaved-PARP level at 1 uM incubated for 24 hrs by flow cytometry (reference value: 1.64%); type: functional
How it was run: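 Cells fixed, permeabilized, stained on ice with anti-cleaved PARP (Asp-214) mAb; % cleaved-PARP cells by flow cytometry. Means ± S.D. of three independent experiments.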

J-Lat 6.3 (Homo sapiens) = assay: Induction of apoptosis in human J-Lat 6.3 cells at 1 uM incubated for 48 hrs after pre-incubated for 2 hrs with 20 uM caspase inhibitor Q-VD-Oph by propidium iodide/annexin-V staining based flow cytometry
[24] = molecular target: T1, Protein kinase C (PKC) (Homo sapiens); assay: Activation of PKC in human ACH-2 cells infected with latent HIV-1 assessed as reversal of HIV-1 latency by measuring increase in p24 antigen level at 1 to 10000 nM incubated for 48 hrs by chemiluminescent enzyme immunoassay; type: cell-based; details: ACH-2 cell line, filed as activator, dose 1-10000 nM; how it was run: as §5
Protein kinase C (PKC) [25] = assay: Activation of PKC in human U1 cells infected with latent HIV-1 assessed as reversal of HIV-1 latency by measuring increase in p24 antigen level incubated for 48 hrs by chemiluminescent enzyme immunoassay; type: cell-based
J-Lat 6.3 [26] = assay: Induction of apoptosis in human J-Lat 6.3 cells at 1 uM incubated for 48 hrs by propidium iodide/annexin-V staining based flow cytometry (reference value: 3.16%); type: functional

Row | Compound | Activity (U1 [1]) [%] | Activity [2] | Activity [3] | EC50 (Protein kinase C (PKC) [4]) [µM] | Activity (ACH-2 cell line [5]) | Activity [6] | Activity (U1 [7]) | Activity (J-Lat 6.3 [8]) [%] | Activity (U1 [9]) [%] | Activity (ACH-2 cell line [10]) [%] | Activity [11] | Activity (U-937) [%] | CC50 at 120 h [12] [µM] | Activity (U1 [13]) [%] | CC50 at 48 h [14] [µM] | CC50 at 48 h [15] [µM] | Activity (ACH-2 cell line [16]) [%] | Activity [17] | Activity [24] | EC50 (Protein kinase C (PKC) [25]) [µM] | other results
1 | CC(C)[C@H]1C(=O)N[C@H](CO)Cc2c[nH]c3cccc(c23)N1C [INDOLACTUM] | 17.7 | inactive | inactive | 0.047 | inactive | inactive | inactive | 22.2 | 30.5 | 45.1 | inactive | 0.584 | > 100 | 7.82 | > 100 | > 100 | 24.2 | Active | Active | 0.36 | Activity (Jurkat): 1.72%; Activity [18]: 2.69%; Activity (ACH-2 cell line [19]): 47.1%; Activity [20]: inactive; Activity (U1 [21]): 18%; Activity (J-Lat 6.3 [22]): 14.1%; Activity (ACH-2 cell line [23]): 24.2%; Activity (J-Lat 6.3 (Homo sapiens)): inactive; Activity (J-Lat 6.3 [26]): 15.7%
2 | CCCCCCCCCCc1ccc2c(c1)N(C)[C@H](C(C)C)C(=O)N[C@H](CO)C2 | 5.9 | inactive | inactive | 0.43 | inactive | inactive | inactive | 4.35 | 8.42 | 18.2 | inactive | 0.127 | 18.9 | 4.66 | 17.8 | 39.2 | 11.5 | Active | Active | 2.33 | Activity (Jurkat): 0.587%; Activity [18]: 1.26%; Activity (ACH-2 cell line [19]): 20.4%; Activity [20]: inactive; Activity (U1 [21]): 6.1%; Activity (J-Lat 6.3 [22]): 2.25%; Activity (ACH-2 cell line [23]): 10%; Activity (J-Lat 6.3 (Homo sapiens)): inactive; Activity (J-Lat 6.3 [26]): 7.95%
3 | CCCCCCCCCCc1ccc2c(c1)N(C)[C@H](C(C)C)C(=O)N[C@H](CO)CC2 | – | – | – | 1.54 | – | – | – | – | – | – | – | – | > 100 | – | > 100 | > 100 | – | Active | Active | 4 | –
4 | CC(C)[C@H]1C(=O)N[C@H](CO)Cc2cc3c(cc2N1C)C(C)(C)CCC3(C)C | – | – | – | 2.91 | – | – | – | – | – | – | – | – | 65.8 | – | 19.5 | 22.9 | – | Active | Active | 9.89 | –
